Not all results are given here.
PGC1a acetyl up = raises PGC1a acetylation signal in U2OS cells | hit rate 0.21% among 350,000 | activation, % at 15.6 µM | U2OS PGC1a acetylation AlphaScreen, overnight;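 active = every replicate reaching activation of at least 50%, whatever the mean replicate activation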;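 note: hits raise the AlphaScreen acetylation signal above neutral controls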
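System: flag-PGC1a/GCN5 U2OS cells / Input: 7000 cells/well / Compound: single test concentration per compound / Incubation: overnight compound treatment, 37 °C / Technique: AlphaScreen on lysates with anti-acetyl-lysine antibody, acceptor and donor beads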
A number is an active result.

Results for Cc1cc(N2CCN(C)CC2)ccc1NC(=O)c1c2c(nc3ccccc13)CCN(Cc1ccccc1)C2 ?
PGC1a acetyl up: inactive

Results for Cc1cc(C)c(C#N)c(SCC(=O)Nc2nnc(-c3ccccc3)s2)n1 ?
PGC1a acetyl up: inactive

Results for O=[N+]([O-])c1ccc(Oc2cccc(F)c2)c2ccncc12 ?
PGC1a acetyl up: inactive

What do the screens show for `COc1ccc(-c2cc(C(F)(F)F)nc(S(C)(=O)=O)n2)cc1`?
PGC1a acetyl up: 66

What do the screens show for `CC1=CC=CC2=NC(=O)CC(C)(C(=O)N(CC(=O)NC3CCCC3)c3ccccc3C)N12` (configuration not stated)?
PGC1a acetyl up: 54

What do the screens show for `C[C@H]1CN([C@@H](C)CO)S(=O)(=O)c2ccc(-c3ccccc3)cc2O[C@@H]1CN(C)Cc1cccc(F)c1`?
PGC1a acetyl up: inactive

How did O=C(CSc1nc(O)cc(=O)n1-c1ccccc1)N1CCCCC1 do in these assays?
PGC1a acetyl up: inactive

How did Cc1ccc(CCC(=O)Nc2ccc(Cl)cc2)o1 do in these assays?
PGC1a acetyl up: inactive

Results for Cc1ccccc1CSc1nnc(-c2ccco2)n1Cc1ccco1 ?
PGC1a acetyl up: inactive

How did C[C@H](CO)N1C[C@H](C)[C@@H](CN(C)C(=O)C2CCCCC2)Oc2cc(C#Cc3ccncc3)ccc2S1(=O)=O do in these assays?
PGC1a acetyl up: inactive

How did Cc1cccc(-c2nsc(SCC(=O)N3CCCC3)n2)c1 do in these assays?
PGC1a acetyl up: inactive

Results for CC(C)c1nnc(NC(=O)CCS(=O)(=O)c2nc(-c3cccs3)cc(C(F)(F)F)n2)s1 ?
PGC1a acetyl up: 103

What do the screens show for `COc1ccc(S(=O)(=O)N(C)C[C@@H]2Oc3cc(C#CC4CC4)ccc3S(=O)(=O)N([C@H](C)CO)C[C@@H]2C)cc1`?
PGC1a acetyl up: 56

What do the screens show for `COc1ccc(S(=O)(=O)N(Cc2cc3ccc(OC)cc3[nH]c2=O)CC2COCCO2)cc1` (configuration not stated)?
PGC1a acetyl up: inactive

What do the screens show for `Cc1ccc(O)c(NC(=O)c2ccc3c(c2)C(=O)N(CC(C)C)C3=O)c1`?
PGC1a acetyl up: inactive

How did Cc1cc2c(c(/C=C/C(=O)c3ccccc3)c1)OC1(C=C2)Oc2ccccc2C(=O)N1C (configuration not stated) do in these assays?
PGC1a acetyl up: inactive

Results for COc1ccccc1NC(=O)c1ccc(NC(=O)CNC(=O)c2ccc(OC)c(OC)c2)cc1 ?
PGC1a acetyl up: 71

What do the screens show for `CC1(Cc2ccc(Cl)s2)C(=O)Nc2c(Cl)ccc(Cl)c21` (configuration not stated)?
PGC1a acetyl up: 65

How did COc1cccc(N2C(=O)CC(N3CCC(c4nc5ccccc5[nH]4)CC3)C2=O)c1 (configuration not stated) do in these assays?
PGC1a acetyl up: 58

What do the screens show for `O=C(C(Br)=Cc1ccccc1)c1ccccc1`?
PGC1a acetyl up: 160

What do the screens show for `N#Cc1c(-c2cccc(Br)c2)cc(-c2ccco2)[nH]c1=O`?
PGC1a acetyl up: inactive

Results for CCn1c(=N)n(CC(=O)c2ccc(OC)c(OC)c2)c2ccccc21 ?
PGC1a acetyl up: inactive

Results for Cc1nc(C(C)N(C)Cc2nc(-c3ccc4c(c3)OCO4)no2)c(C)s1 (configuration not stated) ?
PGC1a acetyl up: inactive

Results for O=C(CSc1nc(NS(=O)(=O)c2ccccc2)cc(=O)[nH]1)Nc1ccc(F)cc1 ?
PGC1a acetyl up: 69

What do the screens show for `C=CCn1c(C)nnc1SCC(=O)NC1CC1`?
PGC1a acetyl up: inactive

What do the screens show for `Cc1nnc(-c2ccccc2)c(=O)n1/N=C/c1c(O)ccc2ccccc12`?
PGC1a acetyl up: inactive

What do the screens show for `O=C(CCCCCCC(=O)Nc1ccccc1)NO`?
PGC1a acetyl up: inactive

What do the screens show for `C[C@H](CO)N1C[C@H](C)[C@H](CN(C)C(=O)CN(C)C)Oc2cc(-c3cncnc3)ccc2S1(=O)=O`?
PGC1a acetyl up: inactive

How did O=C(CCN1CCc2ccccc2C(c2ccccc2)C1)c1ccc2c(c1)OCCO2 (configuration not stated) do in these assays?
PGC1a acetyl up: 69

What do the screens show for `CN1CCN2c3ncccc3Cc3ccccc3[C@@H]2C1`?
PGC1a acetyl up: inactive

Results for COc1cccc2cc(C(C)N(CCCN3CCOCC3)C(=S)Nc3cc(C)ccc3C)oc12 (configuration not stated) ?
PGC1a acetyl up: inactive

What do the screens show for `CSc1nc2nccc(/C=C\c3ccccc3)n2n1`?
PGC1a acetyl up: inactive

What do the screens show for `OC(c1ccc(Cl)cc1Cl)C(Cc1cccnc1)n1cncn1` (configuration not stated)?
PGC1a acetyl up: 59

What do the screens show for `Cn1nc(-c2ccccc2F)c2cc(C(=O)N3CCN(C(=O)c4ccco4)CC3)sc21`?
PGC1a acetyl up: 82

How did CSc1nn(-c2ccc(C(=O)OC(C(=O)NC(N)=O)C(C)C)cc2)c(=S)s1 (configuration not stated) do in these assays?
PGC1a acetyl up: inactive

What do the screens show for `CCNC(=S)N1C2CCC1CC(NC(=O)NC1CCCCC1)C2` (configuration not stated)?
PGC1a acetyl up: inactive

What do the screens show for `O=S(=O)(N[C@@H]1CC[C@@H](CCNS(=O)(=O)c2ccccc2Cl)O[C@H]1CO)c1ccccc1`?
PGC1a acetyl up: inactive

Results for CCOC(=O)N1CCN(C(=O)c2cc(S(=O)(=O)N3CCCC3)cn2C)CC1 ?
PGC1a acetyl up: 74

Results for COc1ccc(CN(C)C[C@@H]2Oc3ccc(NS(=O)(=O)c4c(C)noc4C)cc3C(=O)N([C@@H](C)CO)C[C@@H]2C)cc1 ?
PGC1a acetyl up: inactive

What do the screens show for `CC(C)CC#Cc1ccc2c(c1)O[C@H](CN(C)C)[C@@H](C)CN([C@H](C)CO)S2(=O)=O`?
PGC1a acetyl up: 59

How did CC(C)NC(=O)NCC[C@H]1CC[C@H](NC(=O)c2ccc(F)cc2)[C@H](CO)O1 do in these assays?
PGC1a acetyl up: inactive

What do the screens show for `C[C@@H]1CN([C@@H](C)CO)S(=O)(=O)c2ccc(-c3ccc(F)cc3)cc2O[C@H]1CN(C)C(=O)C1CCCCC1`?
PGC1a acetyl up: inactive

How did CC(C)NC(=O)Nc1ccc2c(c1)C(=O)N([C@@H](C)CO)C[C@@H](C)[C@H](CN(C)Cc1ccc(C(=O)O)cc1)OCCCC[C@H](C)O2 do in these assays?
PGC1a acetyl up: inactive

Results for O=S(=O)(C/C(=C/CO)S(=O)(=O)c1ccccc1)c1ccccc1 ?
PGC1a acetyl up: 112

How did O=C(c1ccco1)N(Cc1ccc([N+](=O)[O-])cc1)c1ccc(Br)cc1 do in these assays?
PGC1a acetyl up: 58

Results for CCN(CC)Cc1c(O)ccc2c([N+](=O)[O-])c(C)n(-c3ccc(OC)cc3)c12 ?
PGC1a acetyl up: inactive

What do the screens show for `Cn1ncc(C(=O)Nc2ccc(Cl)cc2)c1C(F)(F)F`?
PGC1a acetyl up: inactive

Results for CC(C)NC(=O)Nc1ccc2c(c1)C(=O)N([C@@H](C)CO)C[C@@H](C)[C@@H](CN(C)S(=O)(=O)c1ccccc1)OCCCC[C@H](C)O2 ?
PGC1a acetyl up: inactive

Results for O=C(CCl)Nc1cc(SCC(O)CO)cc([N+](=O)[O-])c1 (configuration not stated) ?
PGC1a acetyl up: inactive

Results for CN1OC(COC(=O)c2ccccc2)CC1c1ccccc1 (configuration not stated) ?
PGC1a acetyl up: inactive

What do the screens show for `CCN(CC)c1ccc(NC(=O)c2ccc(NC(=O)C3CCCO3)cc2)c(C)c1` (configuration not stated)?
PGC1a acetyl up: 54

Results for CCCNC(=O)Nc1ccc2c(c1)C(=O)N(C)C[C@H](OC)[C@H](C)CN(CC1CCCC1)[C@@H](C)CO2 ?
PGC1a acetyl up: inactive

Screens deposited in PubChem by Broad Institute.
